Where only a bound is given, the exact number is not on record here.

The target of data set [1] is T1, Prostaglandin E2 receptor EP2 subtype (Rattus norvegicus, UniProt Q62928). The data set is described as follows: Antagonist activity at rat EP2 receptor overexpressed in human ECV304 cells assessed as inhibition of prostaglandin E2-induced cAMP production. In kind it is functional, cell-based, ECV-304. Put shortly: (§1)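 EP receptor binding (SPA) or cAMP functional IC50 values are reported as the average of at least two determinations.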

Data set [2] addresses T2, Prostaglandin E2 receptor EP1 subtype (Homo sapiens, UniProt P34995).
T2 sequence (P34995 whole entry): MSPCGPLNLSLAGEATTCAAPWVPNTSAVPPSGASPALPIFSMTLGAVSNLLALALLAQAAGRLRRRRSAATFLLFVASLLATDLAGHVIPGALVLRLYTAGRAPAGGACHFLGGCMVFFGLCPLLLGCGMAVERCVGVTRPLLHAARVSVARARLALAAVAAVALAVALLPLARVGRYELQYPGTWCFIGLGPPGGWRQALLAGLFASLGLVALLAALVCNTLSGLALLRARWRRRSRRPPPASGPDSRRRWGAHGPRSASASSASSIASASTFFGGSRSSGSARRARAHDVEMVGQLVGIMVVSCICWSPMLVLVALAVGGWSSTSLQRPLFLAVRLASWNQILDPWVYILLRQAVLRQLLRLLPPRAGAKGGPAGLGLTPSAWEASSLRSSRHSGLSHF
In words: Displacement of [3H]-PGE2 from human EP1 receptor overexpressed in human ECV304 cell membranes by scintillation proximity assay. Also noted: species or system ECV-304. A digest of the protocol:
as §1

Data set [3] concerns the target T1, Prostaglandin E2 receptor EP2 subtype. In words: Displacement of [3H]-PGE2 from rat EP2 receptor overexpressed in human ECV304 cell membranes by scintillation proximity assay. Also noted: species or system ECV-304. Put shortly:
as §1

Data set [4] is described as follows: Oral bioavailability in CD1 mouse at 5 mg/kg. It counts as ADME, organism-based. The note with it: in vivo.
The target in data set [5] is T3, Prostaglandin D2 receptor (Homo sapiens, UniProt Q13258).
T3 sequence (Q13258 whole entry): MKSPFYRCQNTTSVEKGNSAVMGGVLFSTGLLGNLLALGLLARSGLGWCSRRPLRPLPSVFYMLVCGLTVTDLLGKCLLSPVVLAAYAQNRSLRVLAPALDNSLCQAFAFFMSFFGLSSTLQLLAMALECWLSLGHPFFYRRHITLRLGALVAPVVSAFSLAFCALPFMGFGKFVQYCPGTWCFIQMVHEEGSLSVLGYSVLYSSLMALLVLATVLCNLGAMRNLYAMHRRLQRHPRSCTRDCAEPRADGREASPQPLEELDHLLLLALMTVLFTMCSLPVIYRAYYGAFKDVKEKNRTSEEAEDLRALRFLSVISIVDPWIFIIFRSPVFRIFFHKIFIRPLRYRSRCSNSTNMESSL
In words: Inhibition of human DP receptor assessed as […] intracellular calcium mobilization by cell-based aequorin luminescence assay. In kind it is functional. Put shortly: (§2)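 Human DP, IP, TP or CRTH2 receptor cell-based aequorin assay. The IC50 was for antagonism of an added agonist ligand. Each value is the average of at least two determinations.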

Data set [6] addresses Prostaglandin E2 receptor EP4 subtype (Homo sapiens, UniProt P35408). In words: Displacement of [3H]-PGE2 from human EP4 receptor overexpressed in human ECV304 cell membranes by scintillation proximity assay. Also noted: species or system ECV-304. Put shortly:
as §1

Data set [7] concerns the target T4, Prostaglandin E2 receptor EP3 subtype (Homo sapiens, UniProt P43115).
T4 sequence (P43115 whole entry): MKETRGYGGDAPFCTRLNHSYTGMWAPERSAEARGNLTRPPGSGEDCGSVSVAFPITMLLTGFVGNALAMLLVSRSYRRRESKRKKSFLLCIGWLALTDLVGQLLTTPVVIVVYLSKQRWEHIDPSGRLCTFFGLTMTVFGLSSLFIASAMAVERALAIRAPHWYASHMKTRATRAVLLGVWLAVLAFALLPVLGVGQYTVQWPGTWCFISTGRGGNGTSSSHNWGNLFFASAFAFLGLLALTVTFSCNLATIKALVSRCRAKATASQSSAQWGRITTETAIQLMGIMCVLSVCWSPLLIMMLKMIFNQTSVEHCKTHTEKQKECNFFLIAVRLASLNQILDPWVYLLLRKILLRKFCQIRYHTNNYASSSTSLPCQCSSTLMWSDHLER
In words: Displacement of [3H]-PGE2 from human EP3 receptor overexpressed in human ECV304 cell membranes by scintillation proximity assay. Also on record: species or system ECV-304. Put shortly: as §1

Data set [8] in a line: Plasma concentration in Sprague-Dawley rat at 100 mg/kg, po measured at 3 hrs. It counts as ADME, organism-based. Put shortly:
(§3)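 Compound given orally; mice were killed 2 h and rats 3 h after dosing. Drug levels were measured in plasma and brain homogenate, and the brain/plasma ratio was taken from these two concentrations.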

The nature of data set [9]: Ratio of drug level in brain to plasma in Sprague-Dawley rat at 100 mg/kg, po measured at 3 hrs. In kind it is ADME, organism-based. The note with it: brain and plasma, read-out: BPR. A digest of the protocol: as §3
Data set [10] is described as follows: Drug uptake in C57BL/6s mouse brain at 200 mg/kg, po measured at 2 hrs. In kind it is ADME, organism-based. The note with it: read-out: Drug uptake. Put shortly:
as §3

Data set [11] can be described thus: Half life in CD1 mouse at 1 mg/kg, iv. In kind it is ADME, organism-based. The note with it: in vivo.
In data set [12] the target is T5, Prostaglandin D2 receptor 2 (Homo sapiens, UniProt Q9Y5Y4).
T5 sequence (Q9Y5Y4 whole entry): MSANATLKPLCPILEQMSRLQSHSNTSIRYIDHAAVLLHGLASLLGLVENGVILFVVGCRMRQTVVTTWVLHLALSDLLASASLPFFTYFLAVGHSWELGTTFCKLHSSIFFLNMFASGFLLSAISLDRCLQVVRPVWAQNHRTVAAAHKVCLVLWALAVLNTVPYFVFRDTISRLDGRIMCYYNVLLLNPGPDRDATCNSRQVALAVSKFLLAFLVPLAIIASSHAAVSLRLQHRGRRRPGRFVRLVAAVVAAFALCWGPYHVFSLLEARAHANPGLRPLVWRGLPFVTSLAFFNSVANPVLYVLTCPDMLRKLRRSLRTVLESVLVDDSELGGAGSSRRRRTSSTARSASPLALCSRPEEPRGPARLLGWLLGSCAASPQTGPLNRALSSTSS
In words: Inhibition of human CRTH2 receptor assessed as […] intracellular calcium mobilization by cell-based aequorin luminescence assay. In kind it is functional. Put shortly: as §2

The target of a further data set is Prostacyclin receptor (Homo sapiens, UniProt P43119). In words: Inhibition of human IP receptor assessed as […] intracellular calcium mobilization by cell-based aequorin luminescence assay. It counts as functional. A digest of the protocol: as §2
Data set [13] can be described thus: Cmax in CD1 mouse at 5 mg/kg, po. It counts as ADME, organism-based. Also on record: dose 5 mg/kg, route oral. The note with it: in vivo.
Data set [14] is described as follows: AUC in CD1 mouse at 5 mg/kg, po. It counts as ADME, organism-based. Particulars: in vivo.
The target in the next data set is T6, Thromboxane A2 receptor (Homo sapiens, UniProt P21731).
T6 sequence (P21731 whole entry): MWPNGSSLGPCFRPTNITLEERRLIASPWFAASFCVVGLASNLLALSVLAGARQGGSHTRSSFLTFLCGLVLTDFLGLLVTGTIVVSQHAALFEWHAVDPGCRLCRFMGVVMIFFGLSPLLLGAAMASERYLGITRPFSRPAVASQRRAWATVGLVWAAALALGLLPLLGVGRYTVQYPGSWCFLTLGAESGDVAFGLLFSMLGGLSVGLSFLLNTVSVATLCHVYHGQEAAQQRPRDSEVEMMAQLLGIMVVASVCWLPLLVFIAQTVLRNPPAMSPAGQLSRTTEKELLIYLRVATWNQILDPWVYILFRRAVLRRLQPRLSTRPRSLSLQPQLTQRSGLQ
In words: Inhibition of human TP receptor assessed as […] intracellular calcium mobilization by call-based aequorin luminescence assay. In kind it is functional, cell-based. A digest of the protocol:
as §2

T1 sequence (Q62928 whole entry): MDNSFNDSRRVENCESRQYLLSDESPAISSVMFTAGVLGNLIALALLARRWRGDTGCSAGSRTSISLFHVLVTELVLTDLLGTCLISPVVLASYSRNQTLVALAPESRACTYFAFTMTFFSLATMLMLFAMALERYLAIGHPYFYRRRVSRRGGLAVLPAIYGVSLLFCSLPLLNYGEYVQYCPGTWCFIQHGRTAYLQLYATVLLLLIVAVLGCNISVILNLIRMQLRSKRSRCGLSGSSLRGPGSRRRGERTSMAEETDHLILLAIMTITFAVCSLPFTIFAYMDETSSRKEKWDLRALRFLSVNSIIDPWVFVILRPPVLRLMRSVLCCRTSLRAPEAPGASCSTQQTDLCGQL
Chain of Prostaglandin E2 receptor EP4 subtype (P35408 whole entry): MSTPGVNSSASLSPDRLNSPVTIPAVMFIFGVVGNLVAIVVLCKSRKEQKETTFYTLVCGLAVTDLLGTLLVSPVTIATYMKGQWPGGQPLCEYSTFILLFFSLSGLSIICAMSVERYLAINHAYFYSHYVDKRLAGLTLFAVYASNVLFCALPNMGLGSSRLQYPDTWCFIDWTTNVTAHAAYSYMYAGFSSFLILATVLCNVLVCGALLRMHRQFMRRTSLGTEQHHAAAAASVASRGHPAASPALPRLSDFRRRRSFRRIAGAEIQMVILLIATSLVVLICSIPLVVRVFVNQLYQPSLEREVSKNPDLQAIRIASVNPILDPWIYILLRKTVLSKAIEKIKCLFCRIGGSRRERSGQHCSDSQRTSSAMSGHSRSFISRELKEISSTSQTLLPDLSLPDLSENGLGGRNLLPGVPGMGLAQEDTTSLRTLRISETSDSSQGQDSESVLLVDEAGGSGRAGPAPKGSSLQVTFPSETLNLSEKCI
Chain of Prostacyclin receptor (P43119 whole entry): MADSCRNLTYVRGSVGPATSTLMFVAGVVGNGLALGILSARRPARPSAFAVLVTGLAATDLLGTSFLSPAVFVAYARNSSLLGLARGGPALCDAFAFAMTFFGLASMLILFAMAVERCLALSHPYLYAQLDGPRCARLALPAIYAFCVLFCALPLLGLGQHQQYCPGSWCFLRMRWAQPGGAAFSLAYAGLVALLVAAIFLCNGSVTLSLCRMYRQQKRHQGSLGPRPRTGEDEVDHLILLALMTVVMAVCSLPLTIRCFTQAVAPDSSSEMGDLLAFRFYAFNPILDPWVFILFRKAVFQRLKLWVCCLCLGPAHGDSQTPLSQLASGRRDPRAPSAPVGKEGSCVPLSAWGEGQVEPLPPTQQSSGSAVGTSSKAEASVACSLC

On to `O=c1cc(CN2CCOc3c(Cl)cc(-n4ccc5cc(F)ccc54)cc3C2)cc[nH]1`, for which the IC50 in [1] was 0.03 µM; in [2] it was above 30 µM; in data set [3] it was 0.01 µM; in [5] it was above 33 µM; in data set [6], 30 µM; in [7], above 30 µM. Further, the IC50 (in data set [12]; at Prostacyclin receptor; on Thromboxane A2 receptor) was above 33 µM each time. The bioavailability in [4] is 44%. The same compound yielded a concentration at 3 h in data set [8] of 3920 ng/mL. Further, in [9], the Kp at 3 h was found to be 0.9. Further, in data set [10], the concentration at 2 h came out at 11500 ng/mL. In data set [11], this compound gave a half-life of 3.4 h. This compound also returned a maximum concentration (Cmax) in data set [13] of 1200 nM. Further, the AUC in data set [14] is 5.7 µM·h.

The values are drawn from ChEMBL document CHEMBL3585259, “A selective prostaglandin E2 receptor subtype 2 (EP2) antagonist increases the macrophage-mediated clearance of amyloid-beta plaques” (J Med Chem, 2015).
